Measured values taken from ChEMBL document CHEMBL3994667, “Small Molecule Lysyl Oxidase-like 2 (LOXL2) Inhibitors: The Identification of an Inhibitor Selective for LOXL2 over LOX” (ACS Med Chem Lett, 2017).

Key:
[1] = molecular target: T1, Lysyl oxidase homolog 2 (Homo sapiens, UniProt Q9Y4K0); experiment: Inhibition of full length recombinant human LOXL2 expressed in CHO cells assessed as reduction in H2O2 production using DAP as substrate preincubated for 2 hrs followed by substrate addition measured every 2 minutes for 50 minutes by Amplex red dye based fluorescence assay
T1 sequence (Q9Y4K0 whole entry): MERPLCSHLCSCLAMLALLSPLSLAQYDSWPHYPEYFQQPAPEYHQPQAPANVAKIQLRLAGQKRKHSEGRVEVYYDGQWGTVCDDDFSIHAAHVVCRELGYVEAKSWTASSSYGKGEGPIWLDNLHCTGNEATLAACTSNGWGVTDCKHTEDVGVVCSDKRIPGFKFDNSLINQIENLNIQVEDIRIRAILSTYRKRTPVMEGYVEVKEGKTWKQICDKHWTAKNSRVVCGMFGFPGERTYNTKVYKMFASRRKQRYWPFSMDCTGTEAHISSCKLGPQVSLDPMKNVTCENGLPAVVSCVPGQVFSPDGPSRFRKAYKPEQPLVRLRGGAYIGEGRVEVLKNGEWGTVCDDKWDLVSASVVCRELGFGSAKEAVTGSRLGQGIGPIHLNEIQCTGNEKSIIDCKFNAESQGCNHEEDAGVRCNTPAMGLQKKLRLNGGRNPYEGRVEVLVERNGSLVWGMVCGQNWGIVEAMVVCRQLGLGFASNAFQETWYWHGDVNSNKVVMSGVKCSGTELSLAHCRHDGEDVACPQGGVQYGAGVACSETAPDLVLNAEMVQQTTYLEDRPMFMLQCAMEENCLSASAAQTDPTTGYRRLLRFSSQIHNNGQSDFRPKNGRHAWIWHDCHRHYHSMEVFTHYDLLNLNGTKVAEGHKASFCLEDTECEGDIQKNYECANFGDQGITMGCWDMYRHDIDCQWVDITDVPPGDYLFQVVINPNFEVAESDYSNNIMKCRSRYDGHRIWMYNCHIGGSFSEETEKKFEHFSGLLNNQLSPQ

[2] = molecular target: T1, Lysyl oxidase homolog 2; experiment: Inhibition of full length recombinant human LOXL2 expressed in CHO cells assessed as reduction in H2O2 production using DAP as substrate preincubated for 15 mins followed by substrate addition measured every 2 minutes for 50 minutes by Amplex red dye based fluorescence assay
How it was run: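 Enzyme source: serum-free concentrated conditioned medium from CHO cells stably expressing human LOXL2. Inhibitor preincubated with enzyme for 15 min, then 1,5-diaminopentane (DAP) added. H2O2 from oxidative deamination read by Amplex Red. IC50 reported as geometric mean x/÷ geometric SD, with N given.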

[3] = molecular target: T2, Protein-lysine 6-oxidase (Homo sapiens, UniProt P28300); experiment: Inhibition of full length recombinant human LOX expressed in HEK cells assessed as reduction in H2O2 production using DAP as substrate preincubated for 2 hrs followed by substrate addition measured every 2 minutes for 50 minutes in presence of BSA by Amplex red dye based fluorescence assay
T2 sequence (P28300 whole entry): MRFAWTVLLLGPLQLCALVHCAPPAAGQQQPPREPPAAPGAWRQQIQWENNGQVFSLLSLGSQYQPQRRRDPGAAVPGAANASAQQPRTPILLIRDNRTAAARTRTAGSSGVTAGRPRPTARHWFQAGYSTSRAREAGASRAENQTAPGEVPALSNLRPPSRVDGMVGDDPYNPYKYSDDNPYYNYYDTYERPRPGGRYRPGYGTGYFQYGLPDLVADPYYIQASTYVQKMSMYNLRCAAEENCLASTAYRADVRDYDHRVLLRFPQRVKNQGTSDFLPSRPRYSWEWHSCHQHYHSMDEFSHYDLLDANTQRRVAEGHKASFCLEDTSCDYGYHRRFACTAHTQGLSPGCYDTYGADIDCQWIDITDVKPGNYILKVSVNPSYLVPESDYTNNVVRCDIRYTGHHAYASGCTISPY
How it was run: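 Enzyme source: serum-free conditioned media from HEK cells stably expressing human LOX, with BSA added to give measurable activity. Activity is measured as H2O2 from oxidative deamination of 1,5-diaminopentane (DAP), read by Amplex Red. IC50 is given as geometric mean x/÷ geometric standard deviation, with N-values reported.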

[4] = molecular target: T3, Lysyl oxidase homolog 2 (Rattus norvegicus, UniProt B5DF27); experiment: Inhibition of full length recombinant rat LOXL2 expressed in CHO cells assessed as reduction in H2O2 production using DAP as substrate preincubated for 2 hrs followed by substrate addition measured every 2 minutes for 50 minutes in presence of BSA by Amplex red dye based fluorescence assay
T3 sequence (B5DF27 whole entry): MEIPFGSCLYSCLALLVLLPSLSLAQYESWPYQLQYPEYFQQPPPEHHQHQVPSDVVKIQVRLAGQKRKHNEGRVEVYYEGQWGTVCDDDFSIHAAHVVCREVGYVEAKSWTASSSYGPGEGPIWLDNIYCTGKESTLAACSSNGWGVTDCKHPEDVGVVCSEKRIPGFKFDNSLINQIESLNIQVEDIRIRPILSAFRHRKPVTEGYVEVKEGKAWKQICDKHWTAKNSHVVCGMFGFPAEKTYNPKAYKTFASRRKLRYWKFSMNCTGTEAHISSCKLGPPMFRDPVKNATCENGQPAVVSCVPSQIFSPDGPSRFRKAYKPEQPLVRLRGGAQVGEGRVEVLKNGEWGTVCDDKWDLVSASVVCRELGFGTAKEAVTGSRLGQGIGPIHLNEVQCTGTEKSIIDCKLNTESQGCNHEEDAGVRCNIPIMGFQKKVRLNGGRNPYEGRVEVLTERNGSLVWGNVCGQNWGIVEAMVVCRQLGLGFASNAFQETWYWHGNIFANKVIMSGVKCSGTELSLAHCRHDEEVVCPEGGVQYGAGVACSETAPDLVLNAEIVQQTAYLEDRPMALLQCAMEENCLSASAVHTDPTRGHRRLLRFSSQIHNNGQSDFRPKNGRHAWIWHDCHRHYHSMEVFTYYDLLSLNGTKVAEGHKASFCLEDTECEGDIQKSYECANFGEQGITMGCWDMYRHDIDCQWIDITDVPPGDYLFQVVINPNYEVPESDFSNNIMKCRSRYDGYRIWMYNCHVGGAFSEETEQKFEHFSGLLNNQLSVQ
How it was run: (§1)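 Rodent LOXL2 is tested under the same conditions as the BSA-supplemented assay: conditioned media plus BSA, with DAP as substrate and Amplex Red detection of H2O2. Species are mouse and rat. IC50 is the geometric mean x/÷ geometric standard deviation from 3 determinations.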

[5] = molecular target: T1, Lysyl oxidase homolog 2; experiment: Inhibition of full length recombinant human LOXL2 expressed in CHO cells assessed as reduction in H2O2 production using DAP as substrate preincubated for 2 hrs followed by substrate addition measured every 2 minutes for 50 minutes in presence of BSA by Amplex red dye based fluorescence assay
How it was run: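 Serum-free concentrated conditioned medium from CHO cells stably expressing human LOXL2, supplemented with BSA. Compounds preincubated for 2 h (the screening preincubation time). Substrate was 1,5-diaminopentane, and the H2O2 formed was detected with Amplex Red. IC50 given as geometric mean x/÷ geometric SD over N determinations.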

[6] = molecular target: T4, Lysyl oxidase homolog 2 (Mus musculus, UniProt P58022); experiment: Inhibition of full length recombinant mouse LOXL2 expressed in CHO cells assessed as reduction in H2O2 production using DAP as substrate preincubated for 2 hrs followed by substrate addition measured every 2 minutes for 50 minutes in presence of BSA by Amplex red dye based fluorescence assay; assay type: cell-based; how it was run: as §1
T4 sequence (P58022 whole entry): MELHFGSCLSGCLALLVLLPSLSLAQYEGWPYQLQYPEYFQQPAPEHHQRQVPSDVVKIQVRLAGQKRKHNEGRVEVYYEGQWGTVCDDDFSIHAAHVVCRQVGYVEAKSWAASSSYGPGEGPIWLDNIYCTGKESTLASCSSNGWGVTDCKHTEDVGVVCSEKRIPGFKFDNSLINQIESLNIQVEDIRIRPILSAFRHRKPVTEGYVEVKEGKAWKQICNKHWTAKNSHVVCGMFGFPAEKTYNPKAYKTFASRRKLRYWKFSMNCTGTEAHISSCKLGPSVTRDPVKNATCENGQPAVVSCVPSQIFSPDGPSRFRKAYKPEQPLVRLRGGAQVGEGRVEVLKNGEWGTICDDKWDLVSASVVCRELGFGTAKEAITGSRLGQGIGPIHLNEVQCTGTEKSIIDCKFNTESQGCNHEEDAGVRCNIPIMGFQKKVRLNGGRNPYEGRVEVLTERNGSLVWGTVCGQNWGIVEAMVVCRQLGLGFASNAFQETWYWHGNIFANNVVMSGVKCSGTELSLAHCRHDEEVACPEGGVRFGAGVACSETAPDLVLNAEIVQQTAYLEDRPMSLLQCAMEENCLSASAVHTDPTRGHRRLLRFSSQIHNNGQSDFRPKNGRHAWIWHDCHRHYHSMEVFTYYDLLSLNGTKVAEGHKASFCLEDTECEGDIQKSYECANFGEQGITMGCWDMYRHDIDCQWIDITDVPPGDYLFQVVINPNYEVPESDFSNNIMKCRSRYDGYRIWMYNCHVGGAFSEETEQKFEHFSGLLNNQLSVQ

SMILES | IC50 [1] [nM] | other results
N=C(N)c1ccc(CN)cc1 | 1110 | –
NCc1ccncc1 | 1220 | –
NCc1ccc([N+](=O)[O-])cc1 | 719 | –
NCc1ccnc(-n2ccnc2)c1 | 203 | –
NCc1ccnc2ccccc12 | 6040 | –
NCc1ccccc1 [BENZYLAMINE] | 64700 | –
NCc1cc(-c2cccnc2)ncc1C(F)(F)F | > 31000 | –
CNCc1ccc(C#N)cc1 | > 100000 | –
NCc1ccnc(F)c1 | 385 | –
NCc1ccc(F)cc1 | 26000 | –
NCCc1ccccc1 [PHENETHYLAMINE] | 60100 | –
COC(=O)c1ccc(CN)cc1 | 3620 | –
NCCc1ccncc1 | 8210 | –
N#Cc1ccc(CN)cc1 | 670 | –
N[C@@H]1C[C@H]1c1ccccc1.N[C@H]1C[C@@H]1c1ccccc1 [TRANYLCYPROMINE] | > 100000 | –
NCc1ccc(N)cc1 | 47000 | –
NCc1ccnc(-c2cccnc2)c1 | 321 | –
N=C(N)c1cccc(CN)c1 | 4970 | –
NCc1ccncc1F | 431 | –
NCc1ccc(-c2nccs2)cc1 | 902 | –
COC(=O)c1cccc(CN)c1 | 3540 | –
N#CCCN | 66 | IC50 [2]: 243 nM; IC50 [3]: 550 nM; IC50 [4]: 127 nM; IC50 [5]: 83 nM; IC50 [6]: 128 nM
